Measurements collected from several papers.
Target: Serine/threonine-protein kinase MRCK alpha (CDC42BPA, Homo sapiens, UniProt Q5VT25)

Structure (SMILES) | test | setting | remaining binding [%]
O=C1CCc2cc(Nc3cc(OC4CCOCC4)c([N+](=O)[O-])cc3Cl)ccc2N1 | cell-free assay, competition with immobilised ligand | 1 µM | 91
CN(C)c1nccc(-c2cnn3ncccc23)n1 | binding | 1 µM | 100
COc1cnc(Nc2cccc(S(N)(=O)=O)c2)nc1N1CCN(c2ccccc2)C(=O)C1 | binding, competition with immobilised ligand | 1 µM | 100
CC1CCCN1c1nccc(-c2cnn3ncccc23)n1 (stereo not shown) | binding | 1 µM | 100
O=C(NCc1ncc(C(F)(F)F)cc1Cl)c1ccc2c(c1)C1(CCS(=O)(=O)CC1)[C@@H](C1CC1)N2S(=O)(=O)c1ccc(F)cc1 | cell-free assay, competition with immobilised ligand | 1 µM | 100
CN(C)c1nccc(-c2cnc3ncccn23)n1 | binding | 1 µM | 83
Cc1noc([C@H]2C[C@@H](c3ccc(C(F)(F)F)cc3)CN(C(=O)N3CCS(=O)(=O)C3)C2)n1 | cell-free assay, competition with immobilised ligand | 1 µM | 100
Cc1cnc(Nc2ccc(C(=O)N3CCC(N4CCCC4)CC3)cc2)nc1-c1cc2ccccc2s1 | binding, competition with immobilised ligand | 1 µM | 10
O=C(Nc1c[nH]nc1C(=O)NC1CCNCC1)c1cc(F)cc(F)c1 | binding, competition with immobilised ligand | 1 µM | 95
CN(CCCC(F)(F)F)c1nccc(-c2cnn3ncccc23)n1 | binding | 1 µM | 100
O=C(NCCCN1CCOCC1)c1ccc(Nc2ncc(Cl)c(-c3ccc(Cl)s3)n2)cc1 | binding, competition with immobilised ligand | 1 µM | 100
CN(c1nccc(-c2cnn3ncccc23)n1)C1CC1 | binding | 1 µM | 100
O=C(c1ccc(Nc2ncc(Cl)c(-c3cc4ccccc4s3)n2)cc1)N1CCC(N2CCCC2)CC1 | binding, competition with immobilised ligand | 1 µM | 14
COc1cnc(Nc2cccc(S(N)(=O)=O)c2)nc1N1CCN(c2ccccc2)CC1 | binding, competition with immobilised ligand | 1 µM | 97
N[C@H]1CCN(c2nccc(-c3cnn4ncccc34)n2)C1 | binding | 1 µM | 84
COc1ncc2cc3ccccc3nc2c1C#N | cell-free assay, competition with immobilised ligand | 5 µM | 100
CS(=O)(=O)N1CCCC(NC(=O)[C@H](CCC2CCCCC2)NC(=O)c2ccc(CNc3ncnc4c3nnn4-c3ccccc3)cc2)C1 (stereo partly shown) | cell-free assay, competition with immobilised ligand | 0.1 µM | 100
c1cncc(-c2cccc(Nc3nccc(NC4CCCCC4)n3)c2)c1 | binding, competition with immobilised ligand | 10 µM | 100
C[C@@]1(Cc2ccc(C#N)cc2)C(=O)N(c2cc(Cl)cc(Cl)c2)c2ncc(C(=O)NC3(c4nc(C5CCC5)no4)CC3)n21 | cell-free assay, competition with immobilised ligand | 1 µM | 100
CN(C)c1ncc(F)c(-c2cnn3ncccc23)n1 | binding | 1 µM | 100
CN(C)CC#Cc1ccc(OCCCc2sc(N3CCc4cccc(C(=O)Nc5nc6ccccc6s5)c4C3)nc2C(=O)O)c(F)c1 | cell-free assay, competition with immobilised ligand | 1 µM | 97
Nc1ncc2c(n1)-c1c([nH]c3ccc(C#CC4CC4)cc13)CCCC2 | binding, competition with immobilised ligand | 1 µM | 88
